Data from PubChem BioAssay.
Active and inactive are the calls of the source.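 How the source made its calls, unless noted: active means Her2 level under about 52% in both replicate screens, with viability over 70% of control (limit read from the data); inconclusive means Her2 under the limit in one screen only, or viability under 70%; inactive means Her2 level above the set limit.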

Columns and labels:
[1] = reducers of endogenous Her2 protein level, primary screen, SKBR3 breast tumor cells, AlphaScreen, ATP viability (AID 461); settings: 18-24 h, measured here: SKBR3 viability, ATP luminescence, at 10 µM;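 on Her2 level: lower value means less Her2 protein in the cells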;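 on viability: percent of carrier control wells set as 100% viability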
[2] = target: Receptor tyrosine-protein kinase erbB-2 (Homo sapiens) (UniProt P04626); experiment: as above; settings: 18-24 h, at 10 µM, stronger effect = lower value
[3] = SK-BR-3 cell growth inhibitors, pilot screen, 24 h, human (AID 572;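 active means viability at or below 10% of carrier control in both of two separate runs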;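 further: compound exposure lasted between 18 and 24 h rather than exactly 24 h; 100% = carrier-treated control wells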); settings: SK-BR-3 viability, CellTiter-Glo luminescence, at 10 µM, stronger effect = lower value
[4] = HUVEC growth inhibition – cell-based, human, primary screen (AID 575;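 active means viability at or below 30% in both replicate assays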;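 further: 100% = median of untreated cell wells with 0.1% DMSO on each plate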); settings: HUVEC proliferation, CellTiter-Glo luminescence, 72 h; at 10 µM; stronger effect = lower value
In short: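 Test system – primary HUVEC, no more than 12 passages · Dosing – one dose, 10 µM final, 0.1% DMSO · Times – 72 h treatment at 37 °C · Measured by – ATP-based CellTiter-Glo luminescent read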

[5] = growth inhibitors of H69AR lung tumor, primary screen, human, duplicate replicates (AID 580;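 active means viability at or under a set limit in both replicates, limit being median viability minus 3 SD, cut at about 48% in these data, passing the limit was not always enough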;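 further: 100% = mean luminescence of untreated wells and 0% = no signal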); settings: H69AR lung tumor cells viability, ATP luminescence, 72 h; at 10 µM; stronger effect = lower value
[6] = reversal of MRP1-mediated doxorubicin resistance, pilot screen, H69AR cells, doxorubicin co-treatment (AID 601;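 active means viability loss from added drug above about 55%, and viability with drug at most 40%, in both replicates, limit read from the data, passing the limit was not always enough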); settings: CellTiter-Glo, 72 h, at 10 µM; for differential viability (reversal): stronger effect = higher value
[7] = 384-well plate pilot, post-Golgi transport modulator project, inhibition of yeast transport mutant growth (AID 636; in the data active means inhibition above about 31%); settings: absorbance 615 nm, about 18 h, stronger effect = higher value
[8] = growth suppression of yeast trafficking mutant, preliminary HTS, modulators of trafficking downstream of Golgi apparatus project, 1536-format plate, OD 615 nm (AID 637; in the data active means inhibition above about 30%); settings: yeast transport mutant growth, absorbance 615 nm, 18 h; stronger effect = higher value
[9] = H69AR cells + 2 uM doxorubicin, measured here: viability with 2 uM doxorubicin, stronger effect = lower value
[10] = H69AR cells, compound alone cytotoxicity

Receptor tyrosine-protein kinase erbB-2 (Homo sapiens), sequence (P04626 whole entry, looked up): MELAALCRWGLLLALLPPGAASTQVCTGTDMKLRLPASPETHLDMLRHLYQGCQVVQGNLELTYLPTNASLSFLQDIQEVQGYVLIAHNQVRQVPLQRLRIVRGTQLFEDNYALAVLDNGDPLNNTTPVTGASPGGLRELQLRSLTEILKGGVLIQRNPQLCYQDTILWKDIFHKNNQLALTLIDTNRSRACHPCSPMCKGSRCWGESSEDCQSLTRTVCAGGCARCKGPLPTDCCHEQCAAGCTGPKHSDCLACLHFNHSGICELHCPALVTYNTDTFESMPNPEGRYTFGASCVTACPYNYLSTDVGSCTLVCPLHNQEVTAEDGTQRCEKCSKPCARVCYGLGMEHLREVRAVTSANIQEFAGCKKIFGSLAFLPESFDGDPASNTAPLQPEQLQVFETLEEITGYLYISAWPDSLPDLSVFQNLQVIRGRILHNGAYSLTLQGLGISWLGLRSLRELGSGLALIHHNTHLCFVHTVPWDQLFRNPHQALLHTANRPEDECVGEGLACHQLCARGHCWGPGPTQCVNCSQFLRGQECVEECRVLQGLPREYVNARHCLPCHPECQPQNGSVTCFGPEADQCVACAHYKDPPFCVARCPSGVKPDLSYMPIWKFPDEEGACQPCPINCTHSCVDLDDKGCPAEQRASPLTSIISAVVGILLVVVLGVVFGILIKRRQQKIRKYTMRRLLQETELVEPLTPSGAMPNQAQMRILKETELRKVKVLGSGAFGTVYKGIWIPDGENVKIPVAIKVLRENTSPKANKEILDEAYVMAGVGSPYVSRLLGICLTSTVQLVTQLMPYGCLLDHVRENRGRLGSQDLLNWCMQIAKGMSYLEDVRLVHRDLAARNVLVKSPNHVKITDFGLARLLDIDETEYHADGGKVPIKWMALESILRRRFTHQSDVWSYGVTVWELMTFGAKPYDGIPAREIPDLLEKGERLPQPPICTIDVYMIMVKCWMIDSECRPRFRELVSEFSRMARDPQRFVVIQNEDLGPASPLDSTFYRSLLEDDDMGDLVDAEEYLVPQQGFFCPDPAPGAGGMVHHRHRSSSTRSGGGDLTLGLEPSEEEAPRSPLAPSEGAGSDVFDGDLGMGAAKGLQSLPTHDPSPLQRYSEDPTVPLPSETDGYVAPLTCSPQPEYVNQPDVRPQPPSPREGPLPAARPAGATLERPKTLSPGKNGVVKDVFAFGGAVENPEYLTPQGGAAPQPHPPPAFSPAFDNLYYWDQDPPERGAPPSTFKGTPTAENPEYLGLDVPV

SMILES	viability [1]	Her2 level [2]	viability [3]	viability [4]	viability [5]	differential viability (reversal) ([6]; H69AR cells + 2 uM doxorubicin)	viability [6, 9]	viability [6, 10]	inhibition [7]	inhibition [8]
CCn1c(=N)n(CC(O)c2ccco2)c2ccccc21 (stereo not given)	94.5%	119% (inactive)	94.5% (inactive)	116% (inactive)	90.4% (inactive)	10.3% (inactive)	80.1%	90.4%	-4.49% (inactive)	4.67% (inactive)
CN(C)c1nc(SCCOC(=O)c2ccccc2)nc(N(C)C)n1	96%	80.5% (inactive)	96% (inactive)	82.1% (inactive)	101% (inactive)	16.4% (inactive)	85%	101%	-4.47% (inactive)	-2.67% (inactive)
COc1ccccc1-c1cc(C(=O)NCCCn2ccnc2)no1	82%	80% (inactive)	82% (inactive)	88.5% (inactive)	97.4% (inactive)	14.3% (inactive)	83.1%	97.4%	-7.03% (inactive)	-2.17% (inactive)
O=C(Nc1cccc(F)c1)c1cccc(S(=O)(=O)N2CCOCC2)c1	107%	87% (inactive)	107% (inactive)	92.8% (inactive)	91.6% (inactive)	0.615% (inactive)	91%	91.6%	-6.71% (inactive)	-5.71% (inactive)
O=C(CCSc1nc(-c2ccco2)cc(C(F)(F)F)n1)Nc1ccc2c(c1)OCO2	83%	94.5% (inactive)	83% (inactive)	56.3% (inactive)	78.4% (inactive)	-10.1% (inactive)	88.5%	78.4%	-7.47% (inactive)	3.81% (inactive)
Cc1nc(NC2=NCN(CC3CCCO3)CN2)nc2ccccc12 (stereo not given)	98.5%	83% (inactive)	98.5% (inactive)	86.2% (inactive)	85.1% (inactive)	-13.8% (inactive)	98.9%	85.1%	-5.07% (inactive)	-3.81% (inactive)
Cc1ccc(CN2C(=O)CCC2C(=O)NC2CCCC2)cc1 (stereo not given)	132%	95.5% (inactive)	132% (inactive)	94.3% (inactive)	94.1% (inactive)	-1.04% (inactive)	95.1%	94.1%	-6.13% (inactive)	4.59% (inactive)
CCOCCCNC(=O)CCNS(=O)(=O)c1ccc(C)cc1	102%	108% (inactive)	102% (inactive)	89.9% (inactive)	105% (inactive)	8.21% (inactive)	96.7%	105%	-3.03% (inactive)	-5.5% (inactive)
O=C1CCCC(O)=C1C=Nc1ccc2c(c1)oc1ccccc12	102%	101% (inactive)	102% (inactive)	63.7% (inactive)	88.7% (inactive)	-11.3% (inactive)	100%	88.7%	-5.87% (inactive)	1.11% (inactive)
COC(=O)c1c(N)nc(C)n1-c1ccc(OC)cc1	86.5%	91% (inactive)	86.5% (inactive)	95.9% (inactive)	96.1% (inactive)	4.61% (inactive)	91.5%	96.1%	-3.33% (inactive)	-3.77% (inactive)
CCN(CC)S(=O)(=O)c1ccc(S(=O)(=O)N(Cc2ccccn2)Cc2ccco2)cc1	94%	94.5% (inactive)	94% (inactive)	90.6% (inactive)	91% (inactive)	-0.185% (inactive)	91.2%	91%	-2.03% (inactive)	3.02% (inactive)
CCc1nc2c(cnn2-c2ccc(Cl)cc2)c(=O)n1-c1ccc2c(c1)OCCO2	90%	86.5% (inactive)	90% (inactive)	83.3% (inactive)	83.6% (inactive)	-4.38% (inactive)	88%	83.6%	0.79% (inactive)	-5.97% (inactive)
CC1CCN(S(=O)(=O)c2ccc3[nH]c(=O)cc(C(=O)O)c3c2)CC1	98%	114% (inactive)	98% (inactive)	106% (inactive)	105% (inactive)	17.1% (inactive)	88.3%	105%	-4.16% (inactive)	-4.1% (inactive)
CCn1nc(C(=O)OCC(=O)c2cc(C)n(Cc3cccs3)c2C)c2ccccc2c1=O	93.5%	93% (inactive)	93.5% (inactive)	84.1% (inactive)	83.6% (inactive)	-9.39% (inactive)	93%	83.6%	-3.2% (inactive)	26.6% (inactive)
